Most compounds without a hit are left out; they make up all but 1.3% or so of the library.
Diaphorase act – activates diaphorase or chemically reduces, flagging diaphorase assay artifacts; activation factor at 20 µM; Diaphorase/resazurin coupled assay, resorufin fluorescence, 16 min; hits give high values; 1 = vehicle wells, 0 = NADH-free wells; 0.005% of 190,000 active;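 active = diaphorase activity raised at least twofold by the compound at 20 µM; inactive = activation factor below 2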
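Material: purified diaphorase enzyme from Clostridium kluyveri / Medium: HEPES pH 7.4 buffer with MgCl2 and Tween 20 / Schedule: enzyme reaction of 16 min at room temperature / Measured by: resorufin fluorescence, excitation 544 nm, emission 590 nm / Evaluation: rise in resorufin formation, marking diaphorase activation or chemical reduction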
Diaphorase inh – counter-screen for diaphorase-based assays: diaphorase inhibitors and chemical oxidizers. inhibition, % at 20 µM. diaphorase resazurin-to-resorufin fluorescence, NADH, 16 min; bacterial (C. kluyveri) enzyme, not human. AID 1217. 0.69% of 190,000 active;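 active = primary screen inhibition at 20 µM above a set limit, cut at about 50% in these data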;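 also: plate controls were DMSO with full reaction for no effect and wells lacking NADH for full effect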
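material = Clostridium kluyveri diaphorase enzyme | amount = 0.14 U/mL diaphorase, enzyme working solution | schedule = incubation 16 min, room temperature | detection = fluorescence of resorufin formed from resazurin, Ex 544/Em 590 nm | benchmarks = positive control minus NADH, DMSO neutral control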
G6PDH counter – counter-screen for G6PDH assay hits: L. mesenteroides G6PDH inhibition; Purified L. mesenteroides G6PDH, diaphorase/resazurin coupled fluorescence, 45 min; inhibition, % at 5 µM; 0.12% of 200,000 active; AID 1020; in the data active = inhibition above about 50%
HKDC1 inh – HKDC1 (human) hexokinase inhibition; inhibition, % at 20 µM; 0.16% of 340,000 active; Q2TB90; AID 493160; recombinant HKDC1, G6PDH/diaphorase resazurin coupled fluorescence;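 active = inhibition above about 35% when tested at 20 µM, limit read from the data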;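 also: plate controls were DMSO wells with enzyme for no effect and DMSO wells lacking enzyme for full effect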
Target sequence (Q2TB90 whole entry, looked up): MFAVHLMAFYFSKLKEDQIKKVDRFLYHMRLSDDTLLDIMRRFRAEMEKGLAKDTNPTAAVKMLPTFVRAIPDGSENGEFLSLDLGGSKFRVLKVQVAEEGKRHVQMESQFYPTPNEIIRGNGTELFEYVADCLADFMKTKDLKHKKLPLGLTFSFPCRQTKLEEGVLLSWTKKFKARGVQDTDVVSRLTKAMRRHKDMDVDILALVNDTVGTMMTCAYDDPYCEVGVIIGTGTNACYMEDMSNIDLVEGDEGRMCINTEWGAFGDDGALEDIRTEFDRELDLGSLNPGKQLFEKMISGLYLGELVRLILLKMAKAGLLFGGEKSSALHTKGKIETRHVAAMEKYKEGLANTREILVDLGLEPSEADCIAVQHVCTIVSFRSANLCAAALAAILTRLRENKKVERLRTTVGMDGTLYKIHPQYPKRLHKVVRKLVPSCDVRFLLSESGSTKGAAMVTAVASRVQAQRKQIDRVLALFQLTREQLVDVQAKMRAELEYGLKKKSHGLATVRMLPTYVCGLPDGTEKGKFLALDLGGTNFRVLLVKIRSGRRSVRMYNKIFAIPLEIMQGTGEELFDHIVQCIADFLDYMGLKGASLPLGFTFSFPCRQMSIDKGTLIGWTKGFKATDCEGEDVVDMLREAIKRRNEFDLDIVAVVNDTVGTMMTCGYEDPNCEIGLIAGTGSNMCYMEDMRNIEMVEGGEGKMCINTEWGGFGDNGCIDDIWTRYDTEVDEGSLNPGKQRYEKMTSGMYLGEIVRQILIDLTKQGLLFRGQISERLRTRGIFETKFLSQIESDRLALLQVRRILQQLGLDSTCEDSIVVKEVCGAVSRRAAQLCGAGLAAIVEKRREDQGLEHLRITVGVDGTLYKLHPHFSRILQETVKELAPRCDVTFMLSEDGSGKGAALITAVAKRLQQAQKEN
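Material: recombinant HKDC1 hexokinase; Amount: HKDC1 at 5 µg/mL; Medium: Tris pH 8.0 buffer with MgCl2, Tween-20, BSA, BME; Schedule: 90 min reaction incubation at room temperature, dark; Technique: coupled resazurin fluorescence, excitation 525 nm, emission 613 nm.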
PfG6PD inh – PfG6PD (Plasmodium falciparum) enzyme inhibition | inhibition, % at 20 µM | PfGluPho enzyme, NADPH resazurin-diaphorase fluorescence | 0.78% of 350,000 active;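 active = inhibition reaching at least a set limit at 20 µM in the primary screen, cut at about 59% in these data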;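 also: 0% = DMSO wells with substrate and 100% = DMSO wells lacking glucose-6-phosphate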
Starred values were filed as active, the others as inactive; . = no result given.

SMILES	Diaphorase act	Diaphorase inh	G6PDH counter	HKDC1 inh	PfG6PD inh
CCc1ccc2nc(NC(=O)c3ccc(N4C(=O)CCC4=O)cc3)sc2c1	.	.	.	-7	0
O=C(CSc1nc(-c2ccc(F)cc2)nc2c1Cc1ccccc1O2)Nc1cccc(C(=O)O)c1	0.4	61*	-5	57*	-39
O=C(c1cc2c(=O)n3ccccc3nc2s1)N1CCc2ccccc2C1	0.4	57*	7	.	.
CCOC(=O)NC1(Nc2ccc(C)cc2)Oc2ccccc2O1	0.5	54*	17	-8	25
Cc1ccc(NC(=O)CN2C(=O)S/C(=C\c3ccc(-c4cccc(C(=O)O)c4C)o3)C2=O)cc1	0.7	28	4	.	.
CCCCn1c(N)c(C(=S)NC(=O)CC(C)C)c(=O)n(C)c1=O	0.4	59*	-8	-1	-16
CCO[C@@H]1OC(C(=O)Nc2ccccc2)=C[C@H](c2ccc(Br)cc2)[C@H]1CCCO	0.4	56*	12	3	16
Cc1ccc(C(=O)NCCCN2CCOCC2)c(C)c1	.	.	.	-9	-1
COc1cc(OC)cc(C(=O)N(CCCN2C(=O)c3cccc4cccc(c34)C2=O)c2cccc(OC)c2)c1	0.5	53*	-20	12	43
O=[N+]([O-])c1ccccc1-c1ccc(C(=S)N2CCCC2)o1	0.5	53*	27	4	57
c1coc(-c2nc(-c3ccco3)c(-c3ccco3)nc2-c2ccco2)c1	0.1	94*	21	68*	54
O=C(O)c1cc(-c2ccc(O)cc2)on1	0.3	75*	15	-5	10
Cc1ccc(S(=O)(=O)N2C[C@@H]3[C@H]4CC[C@H](C4)[C@@H]3[C@@H](C)[C@@H]2c2ccn([Si](C(C)C)(C(C)C)C(C)C)c2)cc1	.	.	.	0	2
COc1cc(NC(=O)c2cc3ccccc3cc2O)c(OC)cc1Cl	.	.	.	0	48
C[C@@H](CO)NC(=O)c1nc[nH]c1C(=O)N[C@H](C)c1ccccc1	.	.	.	.	14
COC(=O)c1ccc(/C=N/n2c(C)nc3ccccc3c2=O)cc1	.	.	.	-3	13
COc1ccc(/C=N/n2c(-c3n[nH]c4c3CCC4)n[nH]c2=S)cc1OC	0.4	63*	16	13	58
CC(C)NC[C@@H](O)c1ccc(O)c(O)c1	0.4	62*	63*	5	52
COc1ccc(CCNC(=O)c2cnn3c(C(F)F)cc(C)nc23)cc1OC	0.2	78*	5	31	29
C=CCN1C(=O)c2ccc(C(=O)N(CC)CC(=O)Nc3c(F)cccc3F)cc2C1=O	.	.	.	-4	-16
C=CCn1cnc2c(oc3ccccc32)c1=O	.	.	.	-1	-9
COc1ccc2c(c1)-c1nc(/N=C/c3ccccc3O)sc1CC2	0.5	54*	-6	3	32
COc1ccc(S(=O)(=O)Nc2ccc3c(c2)C(=O)N([C@H](C)CO)C[C@H](C)[C@@H](CN(C)C(=O)Nc2ccc(C(F)(F)F)cc2)OCCCC[C@H](C)O3)cc1	.	.	.	.	39
Cc1cc(-c2ccco2)c(C#N)c2nc3ccccc3n12	0.3	72*	20	5	9
Cc1cc(C(=O)CCl)c(C)n1CCc1ccc(F)cc1	0.9	10	1	28	-7
SMILES	Diaphorase act	Diaphorase inh	G6PDH counter	HKDC1 inh	PfG6PD inh
CNc1ccc(Br)cc(C(=O)/C=C/c2cccc(OC)c2OC)c1=O	0.4	59*	25	27	34
CCOC(=O)c1c(NC(=O)CSc2nnc(Cc3ccccc3)o2)sc(C(C)=O)c1C	0.8	16	-4	1	-3
O=C1CSC(=S)N1/N=C/c1ccc(O)c(O)c1O	.	.	.	21	79*
Clc1ccccc1N=Nc1ccccn1	.	.	.	4	91*
CCOC(=O)c1sc2nc(N3CCCC3)c3c(c2c1N)CC(C)(C)OC3	0.8	15	4	2	-3
O=C1c2cccc3c(Nc4ccccc4Cl)c([N+](=O)[O-])cc(c23)C(=O)N1CCO	0.4	56*	16	17	12
Cc1cc(C=O)c(O)cc1O	.	.	.	0	7
O=[N+]([O-])c1cc(/C=N/n2c(-c3cccnc3)n[nH]c2=S)ccc1Cl	0.5	51*	2	0	25
NC(=O)C1CCN(C(=O)c2ccc(Cl)c(NC(=O)c3cccs3)c2)CC1	.	.	.	.	1
Oc1ccc2ccccc2c1C=Nc1ccc(Cl)cn1	0.4	62*	58*	21	39
Cc1ccc(-n2nc3c(N4CCC(C(=O)NCc5cccc(F)c5)CC4)nnc(C)c3c2C)cc1	.	.	.	1	18
Cc1c(/C=N/Nc2ccc(F)cc2)c(O)n(C)c(=O)c1C#N	0.4	56*	26	4	11
CCCN(CC(=O)Nc1ccccc1C)C(=O)/C=C/c1ccc(S(=O)(=O)N2CCCCCC2)cc1	.	.	.	-2	8
NC(=O)CC1Nc2cccc3cccc(c23)NC1=O (stereo not drawn)	0.4	56*	-19	0	34
CN(C)CC(=O)Nc1ccc2c(c1)[C@H]1C[C@H](CC(=O)NCc3ccc4c(c3)OCO4)O[C@H](CO)[C@H]1O2	.	.	.	.	3
Cc1ccc(NC(=O)CN2C(=O)S/C(=C/c3ccc(O)c([N+](=O)[O-])c3)C2=O)cc1C	0.1	92*	13	16	-6
O=S(=O)(NCc1ccc(F)cc1)c1ccc(Br)cc1Br	.	.	.	4	10
CCc1noc(C)c1C(=O)N1CCSC1=Nc1cccc(Cl)c1C	.	.	.	3	20
COc1cccc(CNC(=O)c2ccc(CS(=O)Cc3ccccc3Cl)o2)c1 (stereo not drawn)	.	.	.	.	6
COc1cc(NCCCCCCCN)c2ncccc2c1	0.8	17	53*	12	30
C[C@@H]1CN([C@@H](C)CO)C(=O)c2cc(/C=C/c3ccccc3)cnc2O[C@@H]1CN(C)S(=O)(=O)c1ccc(F)cc1	.	.	.	.	3
C=CCN1C(=O)c2ccc(C(=O)OCC(=O)N3CCN(c4ccccc4)CC3)cc2C1=O	.	.	.	-7	8
CC(=O)Nc1c2c(nn1-c1ccccc1C)CS(=O)(=O)C2	.	.	.	-1	-4
O=C(CCc1nnc(CCCc2ccccc2)o1)NCC(F)(F)F	0.5	50*	10	-9	-3
CC(C)(C)OC(=O)N[C@@H](Cc1ccccc1)C(=O)N1CCC(C(=O)N[C@@H](Cc2c[nH]c3ccccc23)C(=O)O)CC1	.	.	.	-3	-16
COc1ccc(C(=O)C2CCCN(C(=O)COc3ccc(C(C)=O)cc3)C2)cc1F (stereo not drawn)	0.3	70*	14	-3	6
CCN(CC)C(=O)CSc1nc2c(sc(=S)n2-c2ccccc2)c(=O)[nH]1	0.3	69*	2	12	-10
CCC(C)(C)n1nnnc1C(c1cc2cc(C)ccc2[nH]c1=O)N1CCCc2ccccc21 (stereo not drawn)	0.3	70*	6	14	39

Assay outcomes: PubChem, Sanford-Burnham Center for Chemical Genomics
